Reference: ChEMBL document CHEMBL3600357 (J Med Chem, 2015)
Active and inactive are the calls of the source. No cut-off for these calls is given here.

Assays:
SJSA-1 [1] = assay: Inhibition of cell proliferation of human SJSA1 cells
[2] = Octanol water partition coefficient, logP of the compound; format: physicochemical
[3] = Intrinsic clearance in monkey liver microsomes; format: ADME, Macaca mulatta; details: rhesus monkey, read-out: CLH
Rattus norvegicus [4] = assay: Volume of distribution at steady state in Sprague-Dawley rat at 1 mg/kg, iv; format: ADME, organism-based; details: in vivo
Rattus norvegicus [5] = assay: AUC in Sprague-Dawley rat at 3 mg/kg, po; format: ADME, organism-based; details: in vivo
How it was run: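 Sprague-Dawley rats. IV dose given as a solution in NMP:PEG200 (10:90); 3 mg/kg PO given as a suspension in CMC:water:Tween (0.5:99:0.5). AUC and Cmax dose-normalized to 1 mg/kg. Mean ± SD from four rats.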

[6] = Protein binding in Sprague-Dawley rat plasma by equilibrium dialysis method; format: ADME, cell-free; details: read-out: PPB
How it was run: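 Rat plasma protein binding by rapid equilibrium dialysis (RED) in 100% plasma.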

[7] = biological target: E3 ubiquitin-protein ligase Mdm2 (Canis lupus familiaris, UniProt P56950); assay: Inhibition of dog MDM2 by TR-FRET assay
E3 ubiquitin-protein ligase Mdm2 (Canis lupus familiaris, UniProt P56950), sequence (P56950 whole entry): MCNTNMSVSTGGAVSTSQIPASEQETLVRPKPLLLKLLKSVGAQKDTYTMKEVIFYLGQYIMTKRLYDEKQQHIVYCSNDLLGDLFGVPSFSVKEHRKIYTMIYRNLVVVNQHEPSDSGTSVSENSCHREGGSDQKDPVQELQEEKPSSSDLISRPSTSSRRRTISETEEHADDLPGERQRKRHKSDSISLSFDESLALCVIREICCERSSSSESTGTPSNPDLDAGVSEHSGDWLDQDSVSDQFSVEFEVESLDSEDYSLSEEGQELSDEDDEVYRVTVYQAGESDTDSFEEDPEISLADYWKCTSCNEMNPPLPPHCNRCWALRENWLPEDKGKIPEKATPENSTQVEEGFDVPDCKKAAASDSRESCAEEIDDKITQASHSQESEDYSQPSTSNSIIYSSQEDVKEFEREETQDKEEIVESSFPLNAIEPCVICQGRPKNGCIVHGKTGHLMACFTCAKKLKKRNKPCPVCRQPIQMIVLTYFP

[8] = biological target: E3 ubiquitin-protein ligase Mdm2 (Mus musculus, UniProt P23804); assay: Inhibition of mouse MDM2 by TR-FRET assay
E3 ubiquitin-protein ligase Mdm2 (Mus musculus, UniProt P23804), sequence (P23804 whole entry): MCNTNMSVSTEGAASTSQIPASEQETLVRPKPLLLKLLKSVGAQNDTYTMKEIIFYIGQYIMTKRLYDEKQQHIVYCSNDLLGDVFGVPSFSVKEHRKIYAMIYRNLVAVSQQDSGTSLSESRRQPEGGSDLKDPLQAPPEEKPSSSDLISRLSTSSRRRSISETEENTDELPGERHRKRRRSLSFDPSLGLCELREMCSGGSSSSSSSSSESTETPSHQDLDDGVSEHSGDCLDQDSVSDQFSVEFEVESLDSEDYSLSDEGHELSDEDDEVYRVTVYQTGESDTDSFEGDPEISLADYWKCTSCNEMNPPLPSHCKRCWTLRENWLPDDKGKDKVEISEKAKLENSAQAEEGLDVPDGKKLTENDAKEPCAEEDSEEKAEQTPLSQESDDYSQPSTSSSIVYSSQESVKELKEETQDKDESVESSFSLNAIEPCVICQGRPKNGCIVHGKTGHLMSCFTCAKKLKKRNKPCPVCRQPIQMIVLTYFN

[9] = Volume of distribution at steady state in beagle dog at 0.1 mg/kg, iv; format: ADME, organism-based, Canis lupus familiaris; details: in vivo, read-out: Vdss
Canis familiaris = assay: AUC in beagle dog at 0.3 mg/kg, po; format: ADME, organism-based, Canis lupus familiaris; details: in vivo
[10] = Cmax in beagle dog at 0.3 mg/kg, po; format: ADME, organism-based, Canis lupus familiaris; set-up: dose 0.3 mg/kg, route oral; details: in vivo
[11] = Protein binding in beagle dog plasma by equilibrium dialysis method; format: ADME, cell-free, Canis lupus familiaris; details: read-out: PPB
[12] = Volume of distribution at steady state in cynomolgus monkey at 0.1 mg/kg, iv; format: ADME, organism-based, Macaca fascicularis; details: in vivo, read-out: Vdss
[13] = Terminal half life in cynomolgus monkey at 0.1 mg/kg, iv; format: ADME, organism-based, Macaca fascicularis; details: in vivo, read-out: beta t1/2 (converted)
[14] = Tmax in cynomolgus monkey at 0.3 mg/kg, po; format: ADME, organism-based, Macaca fascicularis; details: in vivo
Cynomolgus monkey = assay: Oral bioavailability in cynomolgus monkey at 0.3 mg/kg; format: ADME, organism-based, Macaca fascicularis; details: in vivo
[15] = biological target: T1, Induced myeloid leukemia cell differentiation protein Mcl-1 (Homo sapiens, UniProt Q07820); assay: Inhibition of Mcl1 (unknown origin) assessed as inhibition of Mcl1-Bak interaction by TR-FRET assay
T1 sequence (Q07820 whole entry): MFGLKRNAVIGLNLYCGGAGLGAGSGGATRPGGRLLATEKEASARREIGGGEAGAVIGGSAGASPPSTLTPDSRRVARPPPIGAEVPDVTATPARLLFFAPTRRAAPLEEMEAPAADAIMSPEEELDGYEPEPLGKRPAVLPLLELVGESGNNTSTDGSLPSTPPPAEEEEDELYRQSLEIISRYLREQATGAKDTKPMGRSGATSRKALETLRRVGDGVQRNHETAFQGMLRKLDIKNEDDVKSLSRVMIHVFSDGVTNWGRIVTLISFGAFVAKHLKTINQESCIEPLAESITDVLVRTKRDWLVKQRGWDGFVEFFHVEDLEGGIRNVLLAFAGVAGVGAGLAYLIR

[16] = biological target: T1, Induced myeloid leukemia cell differentiation protein Mcl-1; assay: Inhibition of Mcl1 (unknown origin) assessed as inhibition of Mcl1-Noxa interaction by TR-FRET assay
[17] = biological target: E3 ubiquitin-protein ligase XIAP (Homo sapiens, UniProt P98170); assay: Inhibition of XIAP (unknown origin) assessed as inhibition of XIAP-BIR3 interaction by TR-FRET assay
E3 ubiquitin-protein ligase XIAP, sequence (P98170 whole entry): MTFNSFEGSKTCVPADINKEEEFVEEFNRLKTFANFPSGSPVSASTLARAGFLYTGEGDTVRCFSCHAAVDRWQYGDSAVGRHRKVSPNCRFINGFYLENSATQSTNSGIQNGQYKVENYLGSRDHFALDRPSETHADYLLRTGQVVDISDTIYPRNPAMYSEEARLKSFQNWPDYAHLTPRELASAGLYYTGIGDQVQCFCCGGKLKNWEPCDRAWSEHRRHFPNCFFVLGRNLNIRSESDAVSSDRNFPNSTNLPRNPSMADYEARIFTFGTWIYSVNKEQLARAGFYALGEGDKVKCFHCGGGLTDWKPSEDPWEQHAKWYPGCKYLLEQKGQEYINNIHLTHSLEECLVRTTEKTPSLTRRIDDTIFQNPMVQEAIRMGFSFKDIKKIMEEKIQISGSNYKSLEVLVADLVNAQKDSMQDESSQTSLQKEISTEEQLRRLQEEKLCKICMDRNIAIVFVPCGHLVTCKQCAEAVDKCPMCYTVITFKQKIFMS

[18] = biological target: Baculoviral IAP repeat-containing protein 2 (Homo sapiens, UniProt Q13490); assay: Inhibition of cIAP (unknown origin) assessed as inhibition of cIAP-BIR3 interaction by TR-FRET assay
Baculoviral IAP repeat-containing protein 2, sequence (Q13490 whole entry): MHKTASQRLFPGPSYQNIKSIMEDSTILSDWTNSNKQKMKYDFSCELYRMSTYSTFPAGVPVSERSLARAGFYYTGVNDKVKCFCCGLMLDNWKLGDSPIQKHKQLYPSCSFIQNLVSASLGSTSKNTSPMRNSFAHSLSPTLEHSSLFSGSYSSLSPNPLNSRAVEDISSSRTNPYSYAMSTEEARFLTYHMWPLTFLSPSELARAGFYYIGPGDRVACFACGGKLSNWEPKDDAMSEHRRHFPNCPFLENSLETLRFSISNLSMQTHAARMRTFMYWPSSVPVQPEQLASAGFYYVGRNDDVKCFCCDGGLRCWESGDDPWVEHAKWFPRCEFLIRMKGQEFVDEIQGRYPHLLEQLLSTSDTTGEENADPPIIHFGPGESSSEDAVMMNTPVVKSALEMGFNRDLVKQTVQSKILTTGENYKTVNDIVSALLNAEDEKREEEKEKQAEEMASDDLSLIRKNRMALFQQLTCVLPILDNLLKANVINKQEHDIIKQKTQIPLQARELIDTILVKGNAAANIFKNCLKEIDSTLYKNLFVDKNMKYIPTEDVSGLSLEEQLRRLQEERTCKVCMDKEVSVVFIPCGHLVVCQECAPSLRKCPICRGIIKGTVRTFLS

HCT-116 = assay: Inhibition of cell proliferation of human HCT116 cells expressing p53
[19] = Inhibition of cell proliferation of human SJSA1 cells expressing p53; details: SJSA-1
Rattus norvegicus [20] = assay: In-vivo inhibition of MDM2/p53 interaction in human SJSA1 cells xenografted rat assessed as increase in p21 mRNA level at 30 mg/kg, po measured within 72 hrs post dose by qRT-PCR method; format: functional, organism-based; details: SJSA-1
How it was run: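 SJSA-1 (MDM2-amplified) tumour-bearing rats were dosed at 30 mg/kg. Tumour samples were collected over time, and p21, MDM2 and PUMA mRNA were measured as p53 pharmacodynamic markers, alongside compound levels.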

SJSA-1 [21] = assay: Antitumor activity against human SJSA1 cells xenografted in rat assessed as reduction tumor growth dosed orally on daily basis under q24h regime; format: functional, organism-based
How it was run: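 SJSA-1 tumour-bearing rats were treated either daily or 3qw (Monday, Wednesday and Friday) across a range of doses, and tumour growth was followed over the treatment course. Plasma AUC0-24 was also determined, along with AUC0-48 for the 3qw schedule.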

Rattus norvegicus [22] = assay: Toxicity in human SJSA1 cells xenografted dosed rat assessed as induction of histopathological changes at 30 mg/kg, po qd; format: organism-based, SJSA-1; details: in vivo
How it was run: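 Daily treatment of SJSA-1 tumour-bearing rats; histopathology was performed on the 30 mg/kg daily dose group to look for compound-related findings.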

Rattus norvegicus [23] = species: Rattus norvegicus; assay: Toxicity in rat assessed as changes in heart parameters; format: organism-based; details: in vivo
Rattus norvegicus [24] = species: Rattus norvegicus; assay: Toxicity in female rat assessed as changes in adrenal gland parameters; format: organism-based; details: in vivo
Rattus norvegicus [25] = species: Rattus norvegicus; assay: Toxicity in rat assessed as induction of structural changes in testes tubular epithelium; format: organism-based, Testis; details: in vivo
Rattus norvegicus [26] = species: Rattus norvegicus; assay: Toxicity in rat testes assessed as effect on proliferative cells; format: organism-based, Testis; details: in vivo
Rattus norvegicus [27] = assay: Toxicity in human SJSA1 cells xenografted rat assessed as change in body weight at 5 mg/kg, po qd (reference value: 1.9 to 6.8%); format: organism-based, SJSA-1; details: in vivo
Rattus norvegicus [28] = assay: Toxicity in human SJSA1 cells xenografted rat assessed as change in body weight at 10 mg/kg, po qd (reference value: 1.9 to 6.8%); format: organism-based, SJSA-1; details: in vivo
Rattus norvegicus [29] = assay: Toxicity in human SJSA1 cells xenografted rat assessed as change in body weight at 20 mg/kg, po qd (reference value: 1.9 to 6.8%); format: organism-based, SJSA-1; details: in vivo
Rattus norvegicus [30] = assay: Toxicity in human SJSA1 cells xenografted rat assessed as change in body weight at 30 mg/kg, po qd (reference value: 1.9 to 6.8%); format: organism-based, SJSA-1; details: in vivo
Rattus norvegicus [31] = assay: Toxicity in human SJSA1 cells xenografted rat assessed as mouse survival at 5 mg/kg, po qd; format: organism-based, SJSA-1; details: in vivo
How it was run: (§1)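 Tolerability was monitored in SJSA-1 tumour-bearing rats during the daily and 3qw (Monday, Wednesday, Friday) treatment schedules. Histopathology was done on all 3qw doses and on the 30 mg/kg daily group.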

Rattus norvegicus [32] = assay: Toxicity in human SJSA1 cells xenografted rat assessed as mouse survival at 10 mg/kg, po qd; format: organism-based, SJSA-1; details: in vivo; how it was run: as §1
Rattus norvegicus [33] = assay: Toxicity in human SJSA1 cells xenografted rat assessed as mouse survival at 20 mg/kg, po qd; format: organism-based, SJSA-1; details: in vivo; how it was run: as §1
[34] = AUC (0 to 24 hrs) in human SJSA1 cells xenografted rat assessed as mouse survival at 20 mg/kg, po qd; format: ADME, organism-based, SJSA-1; set-up: time < 24 hr, dose 20 mg/kg, route oral; details: in vivo
How it was run: (§2)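 Rats bearing MDM2-amplified human SJSA-1 tumors, dosed orally either daily or 3qw (Monday, Wednesday, Friday). Plasma exposure reported as AUC0-24, plus AUC0-48 for the 3qw schedule.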

[35] = AUC (0 to 24 hrs) in human SJSA1 cells xenografted rat assessed as mouse survival at 30 mg/kg, po qd; format: ADME, organism-based, SJSA-1; set-up: time < 24 hr, dose 30 mg/kg, route oral; details: in vivo; how it was run: as §2
[36] = AUC (0 to 24 hrs) in human SJSA1 cells xenografted rat assessed as mouse survival at 30 mg/kg, po dosed 3 times per week; format: ADME, organism-based, SJSA-1; set-up: dose 30 mg/kg, time < 24 hr, route oral; details: in vivo; how it was run: as §2
[37] = AUC (0 to 48 hrs) in human SJSA1 cells xenografted rat assessed as mouse survival at 30 mg/kg, po dosed 3 times per week; format: ADME, organism-based, SJSA-1; set-up: time < 48 hr, dose 30 mg/kg, route oral; details: in vivo; how it was run: as §2
[38] = AUC (0 to 24 hrs) in human SJSA1 cells xenografted rat assessed as mouse survival at 70 mg/kg, po dosed 3 times per week; format: ADME, organism-based, SJSA-1; set-up: time < 24 hr, dose 70 mg/kg, route oral; details: in vivo; how it was run: as §2
[39] = AUC (0 to 48 hrs) in human SJSA1 cells xenografted rat assessed as mouse survival at 70 mg/kg, po dosed 3 times per week; format: ADME, organism-based, SJSA-1; set-up: time < 48 hr, dose 70 mg/kg, route oral; details: in vivo; how it was run: as §2

COc1cc2c(cc1OC(C)C)[C@H](c1ccc(Cl)cc1)N(c1ccc(N(C)C[C@H]3CC[C@H](N4CCN(C)C(=O)C4)CC3)cc1)C(=O)C2 [CGM-097]
GI50 (SJSA-1 [1]): 350 nM
logP [2]: 5.8
microsomal CLint [3]: 26.6 µL/min/mg
Vdss (Rattus norvegicus [4]): 6.4 L/kg
AUC (Rattus norvegicus [5]): 2.779 µM·h
fraction unbound [6]: < 0.01
Ki [7]: 20.5 nM
Ki [8]: 65.9 nM
Vd [9]: 4.2 L/kg
AUC (Canis familiaris): 5.993 µM·h
Cmax [10]: 251 nM
fraction unbound [11]: < 0.01
Vd [12]: 2 L/kg
half-life [13]: 8.3 h
Tmax [14]: 1.3 h
F (Cynomolgus monkey): 57%
IC50 [15]: > 50000 nM
IC50 [16]: > 50000 nM
IC50 [17]: > 50000 nM
IC50 [18]: > 50000 nM
IC50 (HCT-116): 454 nM
IC50 [19]: 353 nM
inhibition (Rattus norvegicus [20]): Active
growth inhibition (GI) (SJSA-1 [21]): Dose-dependent effect
Activity (Rattus norvegicus [22]): Non-toxic
Activity (Rattus norvegicus [23]): Toxic
Activity (Rattus norvegicus [24]): Toxic
Activity (Rattus norvegicus [25]): Toxic
Activity (Rattus norvegicus [26]): Non-toxic
Activity (Rattus norvegicus [27]): 2.8%
Activity (Rattus norvegicus [28]): 1.8%
Activity (Rattus norvegicus [29]): 3.4%
Activity (Rattus norvegicus [30]): 4.5%
Activity (Rattus norvegicus [31]): Non-toxic
Activity (Rattus norvegicus [32]): Non-toxic
Activity (Rattus norvegicus [33]): Non-toxic
AUC at 24 h [34]: 163 µM·h
AUC at 24 h [35]: 421 µM·h
AUC at 24 h [36]: 230 µM·h
AUC at 48 h [37]: 381 µM·h
AUC at 24 h [38]: 616 µM·h
AUC at 48 h [39]: 1040 µM·h
